# Compound activity from PubChem BioAssay.
# E-sel inducer = induces E-selectin expression in human endothelial cells; HUVEC E-selectin immunofluorescence imaging; normalized: neutral wells 0, TNF-alpha wells 100; activation, % at 7.58 µM; 260,000 tested, 0.37% active; AID 686992;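 active means mean E-selectin-positive cell signal at least 10% of the positive control, reached in at least 60% of replicates, without over 20% cell loss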
# Target sequence (P16581 whole entry, looked up): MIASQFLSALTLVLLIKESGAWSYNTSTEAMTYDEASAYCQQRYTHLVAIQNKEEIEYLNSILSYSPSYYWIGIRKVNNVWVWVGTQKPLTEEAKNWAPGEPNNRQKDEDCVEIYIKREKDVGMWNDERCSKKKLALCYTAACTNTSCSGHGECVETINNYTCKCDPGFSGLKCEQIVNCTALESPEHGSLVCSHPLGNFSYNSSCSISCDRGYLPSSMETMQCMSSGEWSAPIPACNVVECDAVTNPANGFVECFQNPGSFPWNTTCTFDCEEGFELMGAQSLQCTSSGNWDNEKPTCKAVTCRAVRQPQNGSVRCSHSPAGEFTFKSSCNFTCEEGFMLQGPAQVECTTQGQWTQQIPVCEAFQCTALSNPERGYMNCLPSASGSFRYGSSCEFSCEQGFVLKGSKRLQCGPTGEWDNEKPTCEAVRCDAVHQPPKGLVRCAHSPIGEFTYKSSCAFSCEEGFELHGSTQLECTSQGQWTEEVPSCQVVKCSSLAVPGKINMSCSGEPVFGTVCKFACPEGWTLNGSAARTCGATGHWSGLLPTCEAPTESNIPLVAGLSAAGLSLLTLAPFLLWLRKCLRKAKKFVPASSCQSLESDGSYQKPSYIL
#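 material = human umbilical vein endothelial cells (HUVEC), E-selectin induction | quantity = 3,000 cells/well | medium = EGM-2 growth medium on 0.1% gelatin-coated wells | technique = immunofluorescence imaging | read-out basis = % PE-positive cells | control set = TNF-alpha positive control, DMSO neutral control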
# Numbers stand for hits; n = inactive. The entries come from a sample that favours hits as a whole.
SMILES,E-sel inducer
Cc1ccc(OC(=O)N(C)C[C@H]2OCc3ccccc3-c3c(n(C)c4ccccc34)C(=O)N([C@H](C)CO)C[C@H]2C)cc1,n
C[C@@H]([C@@H](O)c1ccccc1)N(C)C(=O)Cc1ccccc1,n
C=CCn1c(O)c(C(C)=NCCCN(C)C)c(=O)[nH]c1=O,50
C=CCn1c(O)c(C(C)=NCCC(c2ccccc2)c2ccccc2)c(=O)[nH]c1=O,n
O=C(O)[C@H]1[C@H](CO)[C@H]2Cn3c(ccc(-c4ccncc4)c3=O)[C@@H]1N2C(=O)C1CCC1,n
O=C(O)[C@@H]1[C@@H](CO)[C@@H]2Cn3c(ccc(-c4cncnc4)c3=O)[C@H]1N2C(=O)NC1CCCC1,n
COc1ccc(C#Cc2ccc([C@@H]3[C@H](CO)N4CCCCN(C(=O)Cc5ccncc5)C[C@@H]34)cc2)cc1,n
NC(C(=O)O)c1cc(=O)[nH]o1 (stereo not drawn),84
COC(=O)[C@H]1[C@H](CO)[C@H]2Cn3c(ccc(-c4ccccc4)c3=O)[C@@H]1N2S(=O)(=O)c1ccccc1C,n
Cc1cccn2c(=O)c3c(nc12)N1CCCCCC1C1(C3)C(=O)N(C)C(=O)N(C)C1=O (stereo not drawn),55
c1cc(-c2ccc(C3[C@H]4CNC[C@@H]3N4CC3CC3)cc2)ccn1 (stereo partly drawn),n
O=C(O)[C@H]1[C@H](CO)[C@H]2Cn3c(ccc(-c4ccncc4)c3=O)[C@@H]1N2C(=O)C1CCCCC1,n
C[C@H]1CN([C@@H](C)CO)C(=O)c2c(c3ccccc3n2C)-c2ccccc2CO[C@H]1CN(C)C(=O)Oc1ccccc1,n
CN1C(=O)C(=Cc2cn(CC(=O)N3CCCC3)c3ccccc23)C(=O)N(C)C1=O,n
O=C(Cc1ccccc1)N1C[C@@H]2[C@H](c3ccccc31)[C@@H](CO)N2Cc1ccccc1,n
CN1C(=O)C(=Cc2coc3ccccc3c2=O)C(=O)N(C)C1=O,36
CC(C)(C)c1o[nH]c(=O)c1CC(N)C(=O)O (stereo not drawn),n
Cc1ccccc1S(=O)(=O)N1[C@@H]2c3ccc(-c4cccnc4)c(=O)n3C[C@H]1[C@H](CO)[C@H]2C(=O)O,n
CCCC[N+]12CCC(CC1)C(C(O)(c1ccccc1)c1ccccc1)C2 (stereo not drawn),53
O=C(O)C[C@@H]1CC[C@H]2NC[C@H](O)COC[C@@H]2O1,n
O=C(O)[C@H]1[C@H](CO)[C@H]2Cn3c(ccc(C4=CCCC4)c3=O)[C@@H]1N2C(=O)Cc1ccccn1,n
CCN1/C(=C/C=C/C2=[N+](CC)c3ccccc3C2(C)C)C(C)(C)c2ccccc21,131
O=C(O)[C@H]1[C@H](CO)[C@H]2Cn3c(ccc(-c4ccc(F)cc4)c3=O)[C@@H]1N2CC1CCCC1,n
COC(=O)[C@H]1[C@H](CO)[C@H]2Cn3c(ccc(C4=CCCC4)c3=O)[C@@H]1N2C(=O)C1CCCCC1,n
COc1cccc(-c2ccc([C@@H]3[C@H](CO)N4CCCCN(C(=O)Cc5ccncc5)C[C@@H]34)cc2)c1,n
SMILES,E-sel inducer
CN1C(=O)C(=Cc2cn(CC#N)c3ccccc23)C(=O)N(C)C1=O,n
N#Cc1cccc(-c2ccc([C@H]3[C@H]4CN(C(=O)Cc5cccnc5)CCCCN4[C@H]3CO)cc2)c1,n
N#Cc1cccc(-c2ccc([C@@H]3[C@@H](CO)N4CCCCN(C(=O)Cc5ccccc5)C[C@H]34)cc2)c1,n
CCCN1[C@@H]2c3cccc(=O)n3C[C@H]1[C@H](CO)[C@H]2C(=O)N(C)C,n
COc1cccc(-c2ccc([C@H]3[C@@H](CO)N4CCCCN(C(=O)Cc5ccncc5)C[C@H]34)cc2)c1,n
CC(=NCCCn1ccnc1)c1c(O)n(C2CCCCC2)c(=O)[nH]c1=O,n
CCC(=Nc1ccc(OC)cc1OC)c1c(O)n(C2CCCCC2)c(=O)[nH]c1=O,n
CCC(=NCCN1CCOCC1)c1c(O)n(C2CCCCC2)c(=O)[nH]c1=O,30
CCC[N+]12CCC(CC1)C(C(O)(c1ccccc1)c1ccccc1)C2 (stereo not drawn),n
COC(=O)[C@H]1[C@H](CO)[C@H]2Cn3c(ccc(-c4cccc(OC)c4)c3=O)[C@@H]1N2C(=O)c1cnccn1,n
COC(=O)[C@@H]1[C@@H](CO)[C@@H]2Cn3c(ccc(-c4cccc(OC)c4)c3=O)[C@H]1N2CC1CC1,n
CC(=NCCN(C)C)c1c(O)n(Cc2ccccc2)c(=O)[nH]c1=O,n
C=CC(C)C(C(=O)c1ccccc1)N(C)C (stereo not drawn),n
CCCCN1C(=O)NC(=O)C2(Cc3c(nc4ccccn4c3=O)N3CCc4ccccc4C32)C1=O (stereo not drawn),n
CC(C)N(C(=O)CCl)c1ccccc1,83
